Measured values: ChEMBL document CHEMBL4665734, “Optimization of globomycin analogs as novel gram-negative antibiotics” (Bioorg Med Chem Lett, 2020)
In brackets after ≈: the same amount, converted by molar mass. Starred links: 1 amine or outer side, 2 acyl side, 3 side chain; linkers in the order of their positions; H or OH if unused. Non-standard residues stand in square brackets, D forms with d. Residues, ends and D or L forms follow the SMILES beside them. Groups on a side chain read outwards from the residue. *: point of attachment. X1 = CCCCCC[C@@H](OC[C@@H](C)N[*:1])[C@@H](C)C(=O)[*:2]; Gly(cHept) = N[C@H](C(=O)O)C1CCCCCC1; Propyl(3-guanidino) = N=C(N)NCCC*; NMeL = CN[C@@H](CC(C)C)C(=O)O; Chg = N[C@H](C(=O)O)C1CCCCC1; NMeNva = CCC[C@H](NC)C(=O)O; X13 = N[C@H]1C[C@H](N*)C1; hSer = N[C@@H](CCO)C(=O)O; Dap = NC[C@H](N)C(=O)O; Propyl(3-NH2) = NCCC*; CO = O=C([*:1])[*:2]; X15 = O=C(O)CCCNCCC*; X11 = NCCCC*

Key:
Escherichia coli CFT073 = experiment: Inhibition of LspA in wild type Escherichia coli CFT073 assessed as inhibition of bacterial growth
Procedure, shortened: (§1)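 Read-out is the minimum inhibitory concentration, reported in µM.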

Escherichia coli = experiment: Inhibition of LspA in Escherichia coli CFT073imp4213 harboring outer membrane-permeable mutant assessed as inhibition of bacterial growth; procedure, shortened: as §1
[1] = Growth inhibition of Staphylococcus aureus USA300
[2] = Lipophilicity, logD of the compound at pH 7.4; conditions: buffer, pH 7.4, logD

| SMILES | MIC (Escherichia coli CFT073) | MIC (Escherichia coli) | MIC [1] | logD [2] |
| --- | --- | --- | --- | --- |
| CCCCCC[C@H]1OC[C@@H](C)NC(=O)[C@H](COCCCNCCCC(=O)O)NC(=O)[C@H](CN)NC(=O)[C@H](C2CCCCCC2)NC(=O)[C@H](CCC)N(C)C(=O)[C@@H]1C (cyclo([Dap]S(X15)[X1][NMeNva][Gly(cHept)])) | 100 µM (≈ 81 µg/mL) | 0.78 µM (≈ 0.632 µg/mL) | > 100 µM |  |
| CC(C)C[C@H]1C(=O)N[C@@H](C2CCCCC2)C(=O)N[C@@H](CN)C(=O)N[C@@H]([C@H](C)O)C(=O)NCC(=O)O[C@H](CCCCCCC(C)(C)O)[C@@H](C)C(=O)N1C | 15 µM (≈ 11.1 µg/mL) | 0.55 µM (≈ 0.406 µg/mL) | > 100 µM | 2.2 |
| CCCCCC[C@H]1OC(=O)CNC(=O)[C@H]([C@H](C)O)NC(=O)[C@H](CN)NC(=O)[C@H](C2CCCCC2)NC(=O)[C@H](CC)N(C)C(=O)[C@@H]1C | 8.8 µM (≈ 5.74 µg/mL) | 0.14 µM (≈ 0.0914 µg/mL) | > 100 µM |  |
| CCCCCC[C@H]1OC[C@@H](C)NC(=O)[C@H](CNC(=O)N[C@H]2C[C@H](N)C2)NC(=O)[C@H](CN)NC(=O)[C@H](C2CCCCCC2)NC(=O)[C@H](CCC)N(C)C(=O)[C@@H]1C (cyclo([Dap][Dap]([CO-X13])[X1][NMeNva][Gly(cHept)])) | 12 µM (≈ 9.34 µg/mL) | 0.39 µM (≈ 0.303 µg/mL) | 71 µM (≈ 55.2 µg/mL) | 1.5 |
| CCCCCC[C@H]1OC[C@@H](C)NC(=O)[C@H](COc2ccc(CN)cc2)NC(=O)[C@H](CN)NC(=O)[C@H](C2CCCCC2)NC(=O)[C@H](CCC)N(C)C(=O)[C@@H]1C | 6.3 µM (≈ 4.78 µg/mL) | 0.39 µM (≈ 0.296 µg/mL) | 100 µM (≈ 75.8 µg/mL) | 2.5 |
| CCCCCC[C@H]1OC(=O)CNC(=O)[C@H]([C@H](C)O)NC(=O)[C@H](CN)NC(=O)[C@H]([C@H](C)CC)NC(=O)[C@H](CC(C)C)N(C)C(=O)[C@@H]1C | 8.6 µM (≈ 5.63 µg/mL) | 0.053 µM (≈ 0.0347 µg/mL) | > 100 µM |  |
| CCCCCC[C@H]1OC[C@@H](C)NC(=O)[C@H](CCOCCCN)NC(=O)[C@H](CN)NC(=O)[C@H](C2CCCCCC2)NC(=O)[C@H](CCC)N(C)C(=O)[C@@H]1C (cyclo([Dap][hSer](Propyl(3-NH2))[X1][NMeNva][Gly(cHept)])) | 8.8 µM (≈ 6.49 µg/mL) | 0.2 µM (≈ 0.148 µg/mL) | 100 µM (≈ 73.8 µg/mL) | 1.7 |
| CCCCCC[C@H]1OC[C@@H](C)NC(=O)[C@H](COCCCCN)NC(=O)[C@H](CN)NC(=O)[C@H](C2CCCCCC2)NC(=O)[C@H](CCC)N(C)C(=O)[C@@H]1C (cyclo([Dap]S(X11)[X1][NMeNva][Gly(cHept)])) | 6.3 µM (≈ 4.65 µg/mL) | 0.14 µM (≈ 0.103 µg/mL) | 71 µM (≈ 52.4 µg/mL) | 1.8 |
| CCCCCC[C@H]1OC[C@@H](C)NC(=O)[C@H](COc2ccc(CCN)cc2)NC(=O)[C@H](CN)NC(=O)[C@H](C2CCCCC2)NC(=O)[C@H](CCC)N(C)C(=O)[C@@H]1C | 1.6 µM (≈ 1.24 µg/mL) | 0.048 µM (≈ 0.0371 µg/mL) | 25 µM (≈ 19.3 µg/mL) | 2.4 |
| CCCCCC[C@H]1OC[C@@H](C)NC(=O)[C@H](COCCCNC(=N)N)NC(=O)[C@H](CN)NC(=O)[C@H](C2CCCCC2)NC(=O)[C@H](CC(C)C)N(C)C(=O)[C@@H]1C (cyclo([Chg][Dap]S(Propyl(3-guanidino))[X1][NMeL])) | 4.4 µM (≈ 3.37 µg/mL) | 0.2 µM (≈ 0.153 µg/mL) | 5 µM (≈ 3.83 µg/mL) | 2 |
| CCCC(C)(C)CC[C@H]1OC(=O)CNC(=O)[C@H]([C@H](C)O)NC(=O)[C@H](CN)NC(=O)[C@H]([C@H](C)CC)NC(=O)[C@H](CC(C)C)N(C)C(=O)[C@@H]1C | 3.1 µM (≈ 2.12 µg/mL) | 0.034 µM (≈ 0.0232 µg/mL) | 100 µM (≈ 68.3 µg/mL) | 3.2 |
| CCCCCCCCCC[C@H]1OC(=O)CNC(=O)[C@H]([C@H](C)O)NC(=O)[C@H](Cc2c[nH]cn2)NC(=O)[C@H]([C@@H](C)CC)NC(=O)[C@H](CC(C)C)N(C)C(=O)[C@@H]1C | 100 µM (≈ 76.2 µg/mL) | 6.3 µM (≈ 4.8 µg/mL) | 25 µM (≈ 19.1 µg/mL) |  |
| CCCCCC[C@H]1OC(=O)CNC(=O)[C@H]([C@H](C)O)NC(=O)[C@H](CN)NC(=O)[C@H](C2CCCCCC2)NC(=O)[C@H](CC(C)C)N(C)C(=O)[C@@H]1C | 1.1 µM (≈ 0.764 µg/mL) | 0.014 µM (≈ 0.00973 µg/mL) | 50 µM (≈ 34.7 µg/mL) | 3.4 |
| CCCCCCCCCC[C@H]1OC(=O)CNC(=O)[C@H]([C@H](C)O)NC(=O)[C@H](CO)NC(=O)[C@H]([C@@H](C)CC)NC(=O)[C@H](CC(C)C)N(C)C(=O)[C@@H]1C | 9.4 µM (≈ 6.69 µg/mL) | 0.016 µM (≈ 0.0114 µg/mL) | 25 µM (≈ 17.8 µg/mL) |  |
| CCC[C@H]1C(=O)N[C@@H](C2CCCCCC2)C(=O)N[C@@H](CN)C(=O)N[C@@H]([C@H](C)O)C(=O)NCC(=O)O[C@H](CC2CC3CCC2C3)[C@@H](C)C(=O)N1C (stereo in doubt; 26) | 0.97 µM (≈ 0.684 µg/mL) | 0.041 µM (≈ 0.0289 µg/mL) |  |  |
| CCCCCCCCCC[C@H]1OC(=O)CNC(=O)[C@H]([C@H](C)O)NC(=O)[C@H](C)NC(=O)[C@H]([C@@H](C)CC)NC(=O)[C@H](CC(C)C)N(C)C(=O)[C@@H]1C | 100 µM (≈ 69.6 µg/mL) | 25 µM (≈ 17.4 µg/mL) | 25 µM (≈ 17.4 µg/mL) |  |
| CCCCCC[C@H]1OC(=O)CNC(=O)[C@H]([C@H](C)O)NC(=O)[C@H](CN)NC(=O)[C@H](Cc2ccccc2)NC(=O)[C@H](CC(C)C)N(C)C(=O)[C@@H]1C | 50 µM (≈ 34.4 µg/mL) | 0.8 µM (≈ 0.551 µg/mL) | > 100 µM |  |
| CCCCCC[C@H]1OC[C@@H](C)NC(=O)[C@H](CNCCCN)NC(=O)[C@H](CN)NC(=O)[C@H](C2CCCCCC2)NC(=O)[C@H](CCC)N(C)C(=O)[C@@H]1C | 3.1 µM (≈ 2.24 µg/mL) | 0.28 µM (≈ 0.202 µg/mL) | 50 µM (≈ 36.2 µg/mL) | 1.1 |
